The values below come from the array DNA melting data of Ke et al. (doi:10.1101/2024.01.08.574731).

A short description of series [1]: folding enthalpy; higher = less favourable; fluorescence melt of hairpins on a sequencing array, two-state fit. Conditions: sodium 0.088 M. Summed up:
(§1)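 Melting temperature and folding enthalpy were derived from bootstrapped two-state fits. The fitted temperatures were raised by 9.35 °C to agree with UV melts, and four replicates were combined by inverse variance. The underlying data were Cy3 fluorescence images of library hairpins, with annealed Cy3 and quencher oligos, on a sequenced MiSeq flow cell in 50 mM Na-HEPES pH 8.0, 25 mM NaCl, taken in 2.5 °C steps up to 60 °C, normalised to pre-quench Cy3 and to control constructs.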

Series [2] is described as follows: melting temperature; fluorescence melt of hairpins on a sequencing array, two-state fit, raised by 9.35 °C to match UV melts. Conditions: sodium 0.088 M. The method, boiled down:
as §1

On to GAGCCCGCGAAAGCGCTC (((..(((....)))))), for which the folding enthalpy in series [1] was -11.2 kcal/mol. Also, in series [2], the Tm came out at 39.2 °C.
For GGGCACGAAAGTGTCCC ((((((....))).))) the same measures were -16.5 kcal/mol and 65.1 °C.
For GAGTACGAAAGTACACTC ((((((....)))..))) the same measures were -16.2 kcal/mol and 48.3 °C.
On to GCGGTTGGAAACGACCGC (((((.(....).))))), for which the folding enthalpy in series [1] was -48.8 kcal/mol. Further, in series [2], the Tm was 62.9 °C.
For GAGCTCGCGAAAGCGCTC (((..(((....)))))) the same measures were -14.2 kcal/mol and 41.8 °C.
For GATCAACCCGTTGATC ((((((....)))))) the same measures were -42 kcal/mol and 53 °C.
For the sequence GAACACGAAAGTGTTTC ((((((....))).))), the folding enthalpy in series [1] is -12.4 kcal/mol. For the same sequence, the Tm in series [2] came to 52.9 °C.
For GATCGTTGCGACGATC ((((((....)))))) the same measures were -41.2 kcal/mol and 60.7 °C.
For GATCCCTATTGGGATC ((((((....)))))) the same measures were -43.1 kcal/mol and 62.8 °C.
For GTTGAGTCGAAAGACAAC (((..(((....)))))) the same measures were -14.6 kcal/mol and 31 °C.
GTCCACACGAAAGTGGAC (((..(((....)))))): the folding enthalpy in series [1] is -29.9 kcal/mol. Moreover, the Tm in series [2] amounted to 56.3 °C.
For GACGACGCGAAAGCGGTC (((..(((....)))))) the same measures were -11.5 kcal/mol and 47 °C.
For GATCACACAGTGATC ((((((...)))))) the same measures were -38.1 kcal/mol and 58.8 °C.
For GAGAGCGGAAACACTCTC (((((.(....).))))) the same measures were -28.1 kcal/mol and 43 °C.
Regarding CGCGGACTTCTCCGCG ((((((....)))))), the folding enthalpy in series [1] is -35.6 kcal/mol. Moreover, the Tm in series [2] stood at 65.9 °C.
For GCGAGGTCTCGC ((((....)))) the same measures were -22 kcal/mol and 54.9 °C.
Regarding GATCTCTAAAGAGATC ((((((....)))))), in series [1], the folding enthalpy is -33.4 kcal/mol. For the same sequence, the Tm in series [2] is 51.4 °C.
For GATCCGTCTTCGGATC ((((((....)))))) the same measures were -40 kcal/mol and 59.4 °C.
For GGAGCTGGAAACGGTTCC (((.(.(....).).))) the same measures were -17.5 kcal/mol and 37.6 °C.
Consider GATCCACAGCTGGATC ((((((....)))))), for which the folding enthalpy in series [1] was -31.7 kcal/mol. In series [2], the Tm came to 47.6 °C.
For GAGTTAGGAAACTAATTC ((.((((....)))).)) the same measures were -23.9 kcal/mol and 27.9 °C.
On to GGCTATCGAAAGATTGCC (((.(((....))).))), for which the folding enthalpy in series [1] was -41.3 kcal/mol. Also, in series [2], the Tm is 55.7 °C.
For GCCGAGCGAAAGCTGAGC ((..(((....)))..)) the same measures were -11.2 kcal/mol and 51.2 °C.
For GTTGACGAAAGTCACAAC ((((((....)))..))) the same measures were -9.62 kcal/mol and 36.2 °C.
For GATCCGGAGACGGATC ((((((....)))))) the same measures were -32.9 kcal/mol and 63.6 °C.
Turning to GCTATTGGAAACAACAGC (((.(((....))).))), in series [1], the folding enthalpy is -16.9 kcal/mol. In series [2], the Tm was 33.7 °C.
For GCGATTCTCGC ((((...)))) the same measures were -21.7 kcal/mol and 52 °C.
For GCGCACGAAAGTGGCCGC ((((((....)))..))) the same measures were -19.4 kcal/mol and 54.1 °C.
For GATCATAACATGATC ((((((...)))))) the same measures were -37 kcal/mol and 50.3 °C.
In the case of GCAGTATCGAAAGATTGC (((..(((....)))))), the folding enthalpy in series [1] was -20.5 kcal/mol. In addition, the Tm in series [2] stood at 34.9 °C.
For GCTACGCGAAAGCCAAGC (((..((....))..))) the same measures were -13.3 kcal/mol and 34.9 °C.
For GGCTCGCGAAAGCGGCC (((.(((....)))))), the folding enthalpy in series [1] is -19.2 kcal/mol. Besides, the Tm in series [2] is 66.5 °C.
For CGTTGCGGAAACGCTACG (((.(((....))).))) the same measures were -33.4 kcal/mol and 56 °C.
For GGGACGCCGAAAGGCCCC (((..(((....)))))), the folding enthalpy in series [1] is -13.7 kcal/mol. Besides, the Tm in series [2] was determined as 45.4 °C.
For GTGTACGAAAGTAACAC ((((((....))).))) the same measures were -30 kcal/mol and 49.5 °C.
For GGCGGGGGAAACCCTGCC (((.(((....))).))) the same measures were -27 kcal/mol and 65.2 °C.
On to GAATTCCCGAAAGGGTTC (((..(((....)))))), for which the folding enthalpy in series [1] was -13 kcal/mol. In series [2], the Tm was determined as 28 °C.
For GCGTGGATACGC ((((....)))) the same measures were -28.2 kcal/mol and 66.6 °C.
For GATCGTAACGACGATC ((((((....)))))) the same measures were -34.8 kcal/mol and 54.9 °C.
Take GCACAGGGAAACCCGTGC ((((.((....)).)))): the folding enthalpy in series [1] was -36.8 kcal/mol. The Tm in series [2] turned out to be 55.4 °C.
For GTTCACGAAAGTGGGAAC ((((((....)))..))) the same measures were -13.3 kcal/mol and 35.4 °C.
For GATCCCGAAAGGGAAATC ((((((....)))..))) the same measures were -12.1 kcal/mol and 35.1 °C.
Take GCAGGCGAAAGCCAGTGC ((((((....)))..))): the folding enthalpy in series [1] was -18.9 kcal/mol. Also, the Tm in series [2] was found to be 49.5 °C.
For GATCCGGGAGCGGATC ((((((....)))))) the same measures were -37.4 kcal/mol and 61.1 °C.
For GCAAAAGAAATTTTGC ((((((....)))))) the same measures were -25.9 kcal/mol and 46.3 °C.
Consider GGTGCACGAAAGTGGACC (((.(((....))).))), for which the folding enthalpy in series [1] was -38.1 kcal/mol. For the same sequence, in series [2], the Tm stood at 65.7 °C.
With GCGTTGCGAAAGCATCGC (((.(((....))).))), in series [1], the folding enthalpy is -55.8 kcal/mol. For the same sequence, the Tm in series [2] amounted to 61.3 °C.
For GACGCGCGAAAGCGGTC (((.(((....)))))) the same measures were -14 kcal/mol and 55 °C.
In the case of GATCAAATACTTGATC ((((((....)))))), the folding enthalpy in series [1] was -33.2 kcal/mol. Moreover, the Tm in series [2] worked out at 39.9 °C.
Take GGTCCCGAAAGGGTAACC ((((((....)))..))): the folding enthalpy in series [1] was -18 kcal/mol. Further, the Tm in series [2] turned out to be 42.2 °C.
For GCATAGCGAAAGCTCTGC (((.(((....))).))) the same measures were -45.2 kcal/mol and 49.4 °C.
For GATCACGAAAGTGAGATC ((((((....)))..))), the folding enthalpy in series [1] is -17 kcal/mol. The Tm in series [2] turned out to be 48.5 °C.
For CGGAAACGGAAACGTCCG (((..(((....)))))) the same measures were -22.9 kcal/mol and 41.1 °C.
For GGAGTCGAAAGACCTCC ((((((....))).))) the same measures were -24.5 kcal/mol and 50 °C.
For GCTACTCGAAAGAGCAGC (((.(((....))).))) the same measures were -37.7 kcal/mol and 49.6 °C.
With ACCTCGAAAGAGGT (((((....))))), the folding enthalpy in series [1] was -19.9 kcal/mol. For the same sequence, the Tm in series [2] turned out to be 59.5 °C.
For GCGTTCGAAAGAACCCGC ((((((....)))..))) the same measures were -14.2 kcal/mol and 40.8 °C.
For GTGAACGAAAGTTGACAC ((((((....)))..))) the same measures were -18.6 kcal/mol and 34.8 °C.
For GCTCTACGAAAGTAAAGC (((.(((....))).))) the same measures were -22.9 kcal/mol and 38.4 °C.
On to GCTAGGCGAAAGCATAGC ((((.((....)).)))), for which the folding enthalpy in series [1] was -32.7 kcal/mol. For the same sequence, in series [2], the Tm came to 64.6 °C.
On to GGATGACGAAAGTCTCC (((.(((....)))))), for which, in series [1], the folding enthalpy is -20 kcal/mol. Moreover, the Tm in series [2] came out at 48.6 °C.
For GTGTATGGAAACATGCAC (((.(((....))).))) the same measures were -33.9 kcal/mol and 48.9 °C.
Consider GCTTACGAAAGTAGAGC ((((((....))).))), for which the folding enthalpy in series [1] is -24.4 kcal/mol. Further, the Tm in series [2] is 43.3 °C.
Regarding GGGAGCACGAAAGTGCCC (((..(((....)))))), in series [1], the folding enthalpy is -10.6 kcal/mol. Besides, in series [2], the Tm was 59.1 °C.
On to GCCTCCGGAAACGAAGGC ((((.((....)).)))), for which, in series [1], the folding enthalpy is -28.3 kcal/mol. In series [2], the Tm amounted to 48.8 °C.
For GAGGAGCGAAAGCTCTC (((.(((....)))))) the same measures were -9.17 kcal/mol and 48.2 °C.
For GATCCGTGTACGGATC ((((((....)))))) the same measures were -45 kcal/mol and 63.6 °C.
In the case of GCGACCGTCGC ((((...)))), the folding enthalpy in series [1] is -26.8 kcal/mol. Further, the Tm in series [2] is 45.5 °C.
For CGCGCGGAAACGCCCGCG ((((((....)))..))) the same measures were -29.7 kcal/mol and 54.7 °C.
For GAGCGGGGAAACCTGCTC ((((.((....)).)))) the same measures were -30.6 kcal/mol and 57.3 °C.
Take GCATTCGAAAGAATATGC ((((((....)))..))): the folding enthalpy in series [1] is -24.8 kcal/mol. The Tm in series [2] is 36.1 °C.
For GGAACCGAAAGGTCTCC ((((((....))).))) the same measures were -22.1 kcal/mol and 44.7 °C.
For GCTCTCGGAAACGGGAGC ((((.((....)).)))) the same measures were -41.3 kcal/mol and 57.4 °C.
For GTTGAACGAAAGTTAAC (((.(((....)))))) the same measures were -12.3 kcal/mol and 30 °C.
